Laboratory results from ChEMBL document CHEMBL4118021, “Studies of TAK1-centered polypharmacology with novel covalent TAK1 inhibitors” (Bioorg Med Chem, 2017).
Activity calls are given as the source filed them. The calls are words filed in the database; no cut-off is given here.

Key:
[1] = biological target: Mitogen-activated protein kinase 3 (Homo sapiens) (UniProt P27361); test: Inhibition of Erk1 in human SKCO1 cells at 1 uM after 4 hrs using biotin labeled DLKPSNLLINTTCDLK probe by mass-spectrometric analysis relative to control; type: cell-based
[2] = biological target: Mitogen-activated protein kinase 7 (Homo sapiens) (UniProt Q13164); test: Inhibition of Erk5 in human SKCO1 cells at 1 uM after 4 hrs using biotin labeled DLKPSNLLVNENCELK probe by mass-spectrometric analysis relative to control; type: cell-based
[3] = biological target: Tyrosine-protein kinase Lck (Homo sapiens) (UniProt P06239); test: Inhibition of LCK in human SKCO1 cells at 1 uM after 4 hrs using biotin labeled EGAKFPIKWTAPEAINYGTFTIK probe by mass-spectrometric analysis relative to control; type: cell-based
[4] = biological target: Dual specificity mitogen-activated protein kinase kinase 2 (Homo sapiens) (UniProt P36507); test: Inhibition of MAP2K2 in human SKCO1 cells at 1 uM after 4 hrs using biotin labeled DVKPSNILVNSR probe by mass-spectrometric analysis relative to control; type: cell-based
In short: (§1)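 Live SK-CO-1 cells treated 4 h at 1 μM (DMSO control); cells lysed and lysates labeled with lysine-reactive ATP/ADP-biotin probe (KiNativ); probe-labeled kinase peptides quantified by mass spectrometry; inhibition expressed as percent reduction in probe-dependent recovery versus DMSO-treated cells.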

[5] = biological target: Mitogen-activated protein kinase kinase kinase 5 (Homo sapiens) (UniProt Q99683); test: Inhibition of MAP3K5 in human SKCO1 cells at 1 uM after 4 hrs using biotin labeled DIKGDNVLINTYSGVLK probe by mass-spectrometric analysis relative to control; type: cell-based
[6] = biological target: Serine/threonine-protein kinase greatwall (Homo sapiens) (UniProt Q96GX5); test: Inhibition of MASTL in human SKCO1 cells at 1 uM after 4 hrs using biotin labeled LYAVKVVK probe by mass-spectrometric analysis relative to control; type: cell-based
[7] = biological target: Serine/threonine-protein kinase Nek6 (Homo sapiens) (UniProt Q9HC98); test: Inhibition of NEK6 in human SKCO1 cells at 1 uM after 4 hrs using biotin labeled DIKPANVFITATGVVK probe by mass-spectrometric analysis relative to control; type: cell-based
[8] = biological target: Cyclin-dependent kinase 15 (Homo sapiens) (UniProt Q96Q40); test: Inhibition of PFTAIRE2 in human SKCO1 cells at 1 uM after 4 hrs using biotin labeled DLKPQNLLISHLGELK probe by mass-spectrometric analysis relative to control; type: cell-based
In short: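 Live SK-CO-1 cells exposed to compound at 1 μM or DMSO for 4 h (KiNativ). Lysates then labeled with lysine-reactive ATP/ADP-biotin probe, and probe-labeled kinase peptides quantified by mass spectrometry. Percent inhibition of probe-dependent recovery calculated relative to DMSO-treated cells.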

[9] = biological target: Tyrosine-protein kinase ZAP-70 (Homo sapiens) (UniProt P43403); test: Inhibition of ZAP70 in human SKCO1 cells at 1 uM after 4 hrs using biotin labeled ISDFGLSKALGADDSYYTAR probe by mass-spectrometric analysis relative to control; type: cell-based
[10] = biological target: T1, Mitogen-activated protein kinase kinase kinase 7 (Homo sapiens, UniProt O43318); test: Inhibition of TAK1 (unknown origin) by LanthaScreen assay
T1 sequence (O43318 whole entry): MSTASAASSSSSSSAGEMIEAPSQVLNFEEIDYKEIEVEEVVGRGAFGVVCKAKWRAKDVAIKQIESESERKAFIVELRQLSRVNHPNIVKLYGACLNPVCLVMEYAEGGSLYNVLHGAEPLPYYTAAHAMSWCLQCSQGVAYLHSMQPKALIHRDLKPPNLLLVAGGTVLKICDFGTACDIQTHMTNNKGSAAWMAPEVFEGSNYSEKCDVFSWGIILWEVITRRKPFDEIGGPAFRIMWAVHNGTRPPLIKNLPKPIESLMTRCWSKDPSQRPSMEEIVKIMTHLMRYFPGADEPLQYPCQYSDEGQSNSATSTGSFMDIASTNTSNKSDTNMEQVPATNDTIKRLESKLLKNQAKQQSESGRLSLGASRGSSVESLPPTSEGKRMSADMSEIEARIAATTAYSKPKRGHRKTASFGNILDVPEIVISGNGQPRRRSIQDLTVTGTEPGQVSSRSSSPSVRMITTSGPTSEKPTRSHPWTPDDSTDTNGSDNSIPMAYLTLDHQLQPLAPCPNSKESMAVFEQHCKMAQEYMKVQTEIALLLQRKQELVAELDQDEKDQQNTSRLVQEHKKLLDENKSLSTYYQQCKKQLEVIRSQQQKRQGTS

BaF3 = test: Antiproliferative activity against mouse BA/F3 cells harboring KRAS G12D mutant after 72 hrs in presence of IL-3 by CellTiter-Glo assay; type: functional, cell-based; conditions: BaF3, 72 h
ASPC1 = test: Antiproliferative activity against human AsPC1 cells harboring KRAS G12D mutant after 72 hrs by CellTiter-Glo assay; type: functional, cell-based; conditions: ASPC1, 72 h
[11] = Antiproliferative activity against human URMC6 cells harboring wild type KRAS after 72 hrs by CellTiter-Glo assay; type: functional, cell-based
[12] = biological target: Serine/threonine-protein kinase A-Raf (Homo sapiens) (UniProt P10398); test: Inhibition of ARAF in human SKCO1 cells at 1 uM after 4 hrs using biotin labeled DLKSNNIFLHEGLTVK probe by mass-spectrometric analysis relative to control; type: cell-based
[13] = biological target: Phosphatidylinositol 3-kinase catalytic subunit type 3 (Homo sapiens) (UniProt Q8NEB9); test: Inhibition of PIK3C3 in human SKCO1 cells at 1 uM after 4 hrs using biotin labeled TEDGGKYPVIFKHGDDLRQDQLILQIISLMDK probe by mass-spectrometric analysis relative to control; type: cell-based
[14] = biological target: Phosphatidylinositol 5-phosphate 4-kinase type-2 alpha (Homo sapiens) (UniProt P48426); test: Inhibition of PIP4K2A in human SKCO1 cells at 1 uM after 4 hrs using biotin labeled AKELPTLKDNDFINEGQK probe by mass-spectrometric analysis relative to control; type: cell-based
[15] = biological target: Wee1-like protein kinase (Homo sapiens) (UniProt P30291); test: Inhibition of Wee1 in human SKCO1 cells at 1 uM after 4 hrs using biotin labeled YIHSMSLVHMDIKPSNIFISR probe by mass-spectrometric analysis relative to control; type: cell-based; in short: as §1
[16] = biological target: T2, Mitogen-activated protein kinase kinase kinase 7 (Homo sapiens) (UniProt O43318); conditions: NCI-H358, 1 uM
T2 sequence (whole entry): T1 sequence (O43318 whole entry)

[17] = biological target: T2, Mitogen-activated protein kinase kinase kinase 7 (Homo sapiens); conditions: 0.6 uM

Chain of Cyclin-dependent kinase 15 (Homo sapiens) (Q96Q40 whole entry): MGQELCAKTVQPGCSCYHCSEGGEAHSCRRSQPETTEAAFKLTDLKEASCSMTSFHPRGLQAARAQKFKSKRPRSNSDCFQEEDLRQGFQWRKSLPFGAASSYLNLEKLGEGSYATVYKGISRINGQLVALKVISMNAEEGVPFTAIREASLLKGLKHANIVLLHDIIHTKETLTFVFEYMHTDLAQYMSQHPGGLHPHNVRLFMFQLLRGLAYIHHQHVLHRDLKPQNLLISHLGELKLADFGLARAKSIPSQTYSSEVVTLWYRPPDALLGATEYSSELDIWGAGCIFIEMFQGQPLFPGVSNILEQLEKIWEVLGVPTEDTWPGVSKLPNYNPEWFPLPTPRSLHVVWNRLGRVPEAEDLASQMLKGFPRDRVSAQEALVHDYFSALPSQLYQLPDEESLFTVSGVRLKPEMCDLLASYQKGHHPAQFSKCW
Chain of Phosphatidylinositol 3-kinase catalytic subunit type 3 (Homo sapiens) (Q8NEB9 whole entry): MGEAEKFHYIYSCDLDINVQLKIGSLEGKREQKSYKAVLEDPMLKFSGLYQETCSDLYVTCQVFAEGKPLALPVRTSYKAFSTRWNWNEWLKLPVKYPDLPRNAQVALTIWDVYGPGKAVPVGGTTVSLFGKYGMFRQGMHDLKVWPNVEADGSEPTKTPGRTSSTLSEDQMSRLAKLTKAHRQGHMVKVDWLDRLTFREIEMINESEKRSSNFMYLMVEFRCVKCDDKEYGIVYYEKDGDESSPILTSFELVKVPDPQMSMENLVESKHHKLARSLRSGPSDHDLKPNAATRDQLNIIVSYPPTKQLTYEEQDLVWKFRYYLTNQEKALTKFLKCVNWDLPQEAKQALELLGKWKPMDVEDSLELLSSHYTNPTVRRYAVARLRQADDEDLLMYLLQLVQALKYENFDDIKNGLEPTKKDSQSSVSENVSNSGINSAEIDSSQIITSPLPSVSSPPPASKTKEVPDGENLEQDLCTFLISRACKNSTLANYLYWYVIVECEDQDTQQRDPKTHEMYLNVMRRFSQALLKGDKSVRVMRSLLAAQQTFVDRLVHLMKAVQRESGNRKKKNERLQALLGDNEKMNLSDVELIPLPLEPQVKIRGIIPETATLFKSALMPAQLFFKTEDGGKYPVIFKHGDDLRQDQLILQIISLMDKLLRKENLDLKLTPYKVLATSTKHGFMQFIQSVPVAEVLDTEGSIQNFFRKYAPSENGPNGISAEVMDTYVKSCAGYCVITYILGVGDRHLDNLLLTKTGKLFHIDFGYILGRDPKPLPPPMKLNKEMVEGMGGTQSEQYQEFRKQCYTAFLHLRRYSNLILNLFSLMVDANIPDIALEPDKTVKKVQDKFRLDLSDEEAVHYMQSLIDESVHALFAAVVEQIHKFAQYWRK
Chain of Dual specificity mitogen-activated protein kinase kinase 2 (Homo sapiens) (P36507 whole entry): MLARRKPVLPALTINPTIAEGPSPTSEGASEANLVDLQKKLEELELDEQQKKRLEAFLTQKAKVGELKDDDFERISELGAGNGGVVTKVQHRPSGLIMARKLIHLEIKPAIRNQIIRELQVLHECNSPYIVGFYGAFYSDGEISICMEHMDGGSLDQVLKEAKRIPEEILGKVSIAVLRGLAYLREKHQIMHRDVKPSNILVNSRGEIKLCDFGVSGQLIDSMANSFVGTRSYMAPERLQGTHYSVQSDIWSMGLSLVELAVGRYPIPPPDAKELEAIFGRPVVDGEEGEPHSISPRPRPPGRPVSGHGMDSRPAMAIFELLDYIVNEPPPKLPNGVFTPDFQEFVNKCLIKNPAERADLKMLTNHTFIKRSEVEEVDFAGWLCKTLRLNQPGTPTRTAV
Chain of Wee1-like protein kinase (Homo sapiens) (P30291 whole entry, looked up): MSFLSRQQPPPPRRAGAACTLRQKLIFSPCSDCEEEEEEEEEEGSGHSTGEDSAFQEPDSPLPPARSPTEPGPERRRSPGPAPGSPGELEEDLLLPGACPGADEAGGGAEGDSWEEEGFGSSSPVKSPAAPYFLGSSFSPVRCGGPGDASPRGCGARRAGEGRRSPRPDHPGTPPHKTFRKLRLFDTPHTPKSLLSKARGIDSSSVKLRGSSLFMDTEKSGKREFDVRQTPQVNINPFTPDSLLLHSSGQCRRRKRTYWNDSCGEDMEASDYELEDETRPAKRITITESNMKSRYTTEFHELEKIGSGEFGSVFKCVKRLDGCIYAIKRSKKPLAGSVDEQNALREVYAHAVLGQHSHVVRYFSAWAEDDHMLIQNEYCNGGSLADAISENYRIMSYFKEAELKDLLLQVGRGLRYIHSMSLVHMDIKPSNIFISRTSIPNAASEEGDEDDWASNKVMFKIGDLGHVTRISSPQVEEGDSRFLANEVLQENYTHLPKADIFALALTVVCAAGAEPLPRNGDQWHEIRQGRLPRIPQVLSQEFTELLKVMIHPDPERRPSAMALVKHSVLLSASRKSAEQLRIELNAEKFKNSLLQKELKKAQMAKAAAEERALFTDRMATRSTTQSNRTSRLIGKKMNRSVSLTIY
Chain of Serine/threonine-protein kinase greatwall (Homo sapiens) (Q96GX5 whole entry): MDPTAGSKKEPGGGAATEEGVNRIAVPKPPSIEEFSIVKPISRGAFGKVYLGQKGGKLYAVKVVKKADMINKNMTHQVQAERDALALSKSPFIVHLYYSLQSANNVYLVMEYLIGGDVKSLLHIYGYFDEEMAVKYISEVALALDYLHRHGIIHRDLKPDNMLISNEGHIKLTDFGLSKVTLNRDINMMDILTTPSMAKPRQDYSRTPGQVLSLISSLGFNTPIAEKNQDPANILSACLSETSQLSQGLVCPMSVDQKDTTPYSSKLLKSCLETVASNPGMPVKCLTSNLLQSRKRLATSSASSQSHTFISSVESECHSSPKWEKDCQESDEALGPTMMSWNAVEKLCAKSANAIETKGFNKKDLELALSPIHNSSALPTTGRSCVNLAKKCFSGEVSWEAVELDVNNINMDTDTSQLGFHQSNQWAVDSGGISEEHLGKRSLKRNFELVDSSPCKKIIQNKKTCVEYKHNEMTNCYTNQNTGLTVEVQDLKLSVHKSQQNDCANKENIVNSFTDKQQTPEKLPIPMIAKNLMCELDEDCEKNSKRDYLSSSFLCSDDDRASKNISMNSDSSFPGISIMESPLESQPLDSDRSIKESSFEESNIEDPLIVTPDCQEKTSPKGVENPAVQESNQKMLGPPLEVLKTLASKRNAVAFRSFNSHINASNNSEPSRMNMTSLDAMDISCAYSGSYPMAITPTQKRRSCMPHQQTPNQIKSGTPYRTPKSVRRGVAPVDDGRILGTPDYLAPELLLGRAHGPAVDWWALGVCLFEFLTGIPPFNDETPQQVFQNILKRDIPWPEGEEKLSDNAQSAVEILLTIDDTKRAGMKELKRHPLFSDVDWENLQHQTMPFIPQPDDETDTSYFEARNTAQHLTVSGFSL
Chain of Mitogen-activated protein kinase kinase kinase 5 (Homo sapiens) (Q99683 whole entry): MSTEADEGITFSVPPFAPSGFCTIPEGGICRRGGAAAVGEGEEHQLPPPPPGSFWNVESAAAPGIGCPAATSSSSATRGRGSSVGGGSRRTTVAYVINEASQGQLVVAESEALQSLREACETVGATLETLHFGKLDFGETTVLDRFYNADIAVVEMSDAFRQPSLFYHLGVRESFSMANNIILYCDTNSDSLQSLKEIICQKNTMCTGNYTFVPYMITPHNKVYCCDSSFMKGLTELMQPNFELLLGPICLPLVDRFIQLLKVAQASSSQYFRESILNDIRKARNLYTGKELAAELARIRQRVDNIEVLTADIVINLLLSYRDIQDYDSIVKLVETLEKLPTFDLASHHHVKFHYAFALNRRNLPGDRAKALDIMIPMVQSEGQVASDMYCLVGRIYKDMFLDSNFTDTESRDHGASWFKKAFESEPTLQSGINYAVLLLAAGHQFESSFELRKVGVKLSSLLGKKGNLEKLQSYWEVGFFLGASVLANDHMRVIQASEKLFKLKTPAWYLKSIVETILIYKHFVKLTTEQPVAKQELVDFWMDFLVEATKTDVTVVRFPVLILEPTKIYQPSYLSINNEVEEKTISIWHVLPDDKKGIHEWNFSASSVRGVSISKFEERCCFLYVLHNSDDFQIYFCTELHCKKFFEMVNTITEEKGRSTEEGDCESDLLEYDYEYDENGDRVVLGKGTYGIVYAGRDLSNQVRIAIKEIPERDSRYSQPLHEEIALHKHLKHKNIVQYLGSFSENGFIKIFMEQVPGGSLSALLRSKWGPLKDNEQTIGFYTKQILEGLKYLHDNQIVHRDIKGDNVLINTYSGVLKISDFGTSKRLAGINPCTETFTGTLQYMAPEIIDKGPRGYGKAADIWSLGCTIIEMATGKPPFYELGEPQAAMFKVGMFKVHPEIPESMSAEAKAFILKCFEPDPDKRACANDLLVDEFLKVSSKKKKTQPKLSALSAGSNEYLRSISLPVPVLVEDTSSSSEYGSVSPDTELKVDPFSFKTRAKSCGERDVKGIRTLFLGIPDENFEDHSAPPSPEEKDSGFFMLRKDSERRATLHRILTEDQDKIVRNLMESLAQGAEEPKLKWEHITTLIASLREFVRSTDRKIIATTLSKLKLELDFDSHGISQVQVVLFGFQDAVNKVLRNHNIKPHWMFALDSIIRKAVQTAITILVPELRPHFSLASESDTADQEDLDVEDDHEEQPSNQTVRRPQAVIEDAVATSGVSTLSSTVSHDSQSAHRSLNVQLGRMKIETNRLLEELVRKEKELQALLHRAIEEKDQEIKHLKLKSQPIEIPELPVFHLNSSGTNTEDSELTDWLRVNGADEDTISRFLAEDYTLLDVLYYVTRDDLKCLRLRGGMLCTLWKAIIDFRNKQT
Chain of Phosphatidylinositol 5-phosphate 4-kinase type-2 alpha (Homo sapiens) (P48426 whole entry): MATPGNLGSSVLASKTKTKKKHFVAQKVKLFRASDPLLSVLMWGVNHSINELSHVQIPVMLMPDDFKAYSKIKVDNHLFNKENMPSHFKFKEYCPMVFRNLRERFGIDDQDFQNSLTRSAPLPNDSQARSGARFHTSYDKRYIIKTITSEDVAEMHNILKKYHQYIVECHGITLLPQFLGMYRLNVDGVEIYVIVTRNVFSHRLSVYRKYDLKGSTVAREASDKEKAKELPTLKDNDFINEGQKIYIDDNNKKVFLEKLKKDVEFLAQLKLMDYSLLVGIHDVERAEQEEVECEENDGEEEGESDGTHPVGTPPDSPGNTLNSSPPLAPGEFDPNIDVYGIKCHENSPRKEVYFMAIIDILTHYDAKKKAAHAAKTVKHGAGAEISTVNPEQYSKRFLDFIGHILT

| Compound | inhibition [1] [%] | inhibition [2] [%] | inhibition [3] [%] | inhibition [4] [%] | inhibition [5] [%] | inhibition [6] [%] | inhibition [7] [%] | inhibition [8] [%] | inhibition [9] [%] | IC50 [10] [nM] | IC50 (BaF3) [nM] | IC50 (ASPC1) [nM] | IC50 [11] [nM] | inhibition [12] [%] | inhibition [13] [%] | inhibition [14] [%] | inhibition [15] [%] | inhibition [16] | inhibition [17] |
| --- | --- | --- | --- | --- | --- | --- | --- | --- | --- | --- | --- | --- | --- | --- | --- | --- | --- | --- | --- |
| C=CC(=O)Nc1ccccc1Oc1nc(Nc2cnn(CCOC)c2)ncc1Cl | 42.7 | 11.6 | -2.7 | 7.9 | 10 | 41.3 | -0.4 | 22.8 | 34.1 | 2.4 | 302 | 1340 | 2620 |  |  |  |  |  |  |
| C=CC(=O)Nc1ccccc1Nc1nc(Nc2ccc(N3CCN(C)CC3)cc2)ncc1Cl | 5.2 |  | 0 |  | 25.5 |  |  | 41.5 |  | 50 |  |  |  | 57 | 21.1 | 2 | 79 | Active | Active |
| COc1cc(O)c2c(c1)/C=C/C[C@H](O)[C@H](O)C(=O)/C=C\C[C@H](C)OC2=O |  | 12.4 |  | 95 |  | 51.7 | 4.9 | 31.8 | 63.6 |  | 12 | 6020 | 1450 | 85.5 | 15.1 | 16.1 | 3 | Active | Active |
